Assay results: BindingDB's records for doi:10.1021/jm0510629 (University of Houston, 2006)

Experiments:
Integrase [1] = target: T1, Integrase (Human immunodeficiency virus 1, UniProt Q7ZJM1); test: Inhibition of 3'-processing activity of HIV1 integrase
In short: (§1)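 Then 20 nM 5′-32P-labeled 21-mer oligonucleotide added for 1 h. Quenched with formamide loading dye. % inhibition from 19-mer (3′-processing) or strand transfer product fractions versus DNA-alone and DNA+IN controls. IC50 from log concentration versus % inhibition plot.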

Integrase [2] = target: T1, Integrase; test: Inhibition of strand transfer activity of HIV1 integrase; in short: as §1

T1 sequence (Q7ZJM1 whole entry): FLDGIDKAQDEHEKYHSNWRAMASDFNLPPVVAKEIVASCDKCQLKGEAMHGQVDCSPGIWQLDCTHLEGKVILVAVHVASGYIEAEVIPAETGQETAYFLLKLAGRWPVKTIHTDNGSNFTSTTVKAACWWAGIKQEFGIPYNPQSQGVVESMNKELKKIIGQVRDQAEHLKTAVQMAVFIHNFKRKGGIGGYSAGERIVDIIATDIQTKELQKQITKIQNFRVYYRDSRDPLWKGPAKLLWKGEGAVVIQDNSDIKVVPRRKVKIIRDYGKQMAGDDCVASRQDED

SMILES	IC50 (Integrase [1]) [µM]	IC50 (Integrase [2]) [µM]
Cc1ccc(C(=O)C2C(=O)C(=O)N(CCN(C)C)C2c2ccccc2F)cc1 (configuration not stated) [1-(2-(dimethylamino)ethyl)-5-(2-fluorophenyl)-3-hydroxy-4-(4-methylbenzoyl)-1H-pyrrol-2(5H)-one]	> 1000	> 1000
O=C1C(=O)N(CCCN2CCOCC2)C(c2ccccc2F)C1C(=O)c1ccc(F)cc1 (configuration not stated) [4-(4-fluorobenzoyl)-5-(2-fluorophenyl)-3-hydroxy-1-(3-morpholinopropyl)-1H-pyrrol-2(5H)-one]	> 1000	> 1000
COc1ccc(C2C(C(=O)c3ccc(F)cc3)C(=O)C(=O)N2CCN(C)C)cc1OC (configuration not stated) [5-(3,4-dimethoxyphenyl)-1-(2-(dimethylamino)ethyl)-4-(4-fluorobenzoyl)-3-hydroxy-1H-pyrrol-2(5H)-one]	> 1000	> 1000
NCCCCCCNC(=O)c1c(O)c2ccccc2oc1=O [N-(6-aminohexyl)-4-hydroxy-2-oxo-2H-chromene-3-carboxamide]	> 100	> 100

The next lines start with the values.

IC50 (Integrase [1]) [µM]	IC50 (Integrase [2]) [µM]	SMILES
> 100	> 100	CN(C)CCCN1C(=O)C(=O)C(C(=O)c2cccs2)C1c1cccs1 (configuration not stated) [1-(3-(dimethylamino)propyl)-3-hydroxy-5-(thiophen-2-yl)-4-(thiophene-2-carbonyl)-1H-pyrrol-2(5H)-one]
> 100	> 100	COc1ccc(C2C(C(=O)c3ccccc3)C(=O)C(=O)N2CCCO)cc1OC (configuration not stated) [4-benzoyl-5-(3,4-dimethoxyphenyl)-3-hydroxy-1-(3-hydroxypropyl)-1H-pyrrol-2(5H)-one]
